From ChEMBL document CHEMBL2021820, “Synthesis, vasorelaxant activity, and molecular modeling study of some new phthalazine derivatives” (Eur J Med Chem, 2012)
Structures can show the parent of a compound that is named as a salt.

Assays:
Thoracic aorta [1] = assay: Vasorelaxant activity in Wister rat thoracic aorta rings assessed as reduction in maximal noradrenaline-induced spasms; format: functional, tissue-based
Procedure, shortened: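 Aortic preparations equilibrated for 2 h at 2 g resting tension. Contraction to norepinephrine hydrochloride (10^-6 M) was recorded before and after exposure to increasing concentrations of compound. Compounds came from a 0.01 M DMSO stock. Vehicle controls used DMSO alone at matching concentrations.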

Thoracic aorta [2] = assay: Ratio of IC50 for prazosin to IC50 for compound in noradrenaline-contracted Wister rat thoracic aorta rings; format: functional

| IC50 (Thoracic aorta [1]) | Compound | Ratio IC50 (Thoracic aorta [2]) |
| --- | --- | --- |
| 550 µM | COc1ccccc1N1CCN(CC(=O)NNc2nncc3ccccc23)CC1 |  |
| 560 µM | O=C(CN1CCN(c2ccccc2)CC1)NNc1nncc2ccccc12 |  |
| 160 µM | CN1CCN(CC(=O)NNc2nncc3ccccc23)CC1 | 3 |
| 270 µM | O=C(CCN1CCN(c2ccccc2)CC1)NNc1nncc2ccccc12 |  |
| 700 µM | O=C(CCN1CCN(c2ccc(Cl)cc2)CC1)NNc1nncc2ccccc12 |  |
| 410 µM | O=C(CN1CCN(c2cccc(C(F)(F)F)c2)CC1)NNc1nncc2ccccc12 |  |
| 450 µM | O=C(CN1CCN(c2ccc(Cl)cc2)CC1)NNc1nncc2ccccc12 |  |
| 500 µM | O=C(CCN1CCN(c2cccc(C(F)(F)F)c2)CC1)NNc1nncc2ccccc12 |  |

The remaining lines, values behind:

| Compound | IC50 (Thoracic aorta [1]) | Ratio IC50 (Thoracic aorta [2]) |
| --- | --- | --- |
| O=C(CN1CCOCC1)NNc1nncc2ccccc12 | 430 µM |  |
| CCOC(=O)N1CCN(CCC(=O)NNc2nncc3ccccc23)CC1 | > 1000 µM |  |
| CN1CCN(CCC(=O)NNc2nncc3ccccc23)CC1 | 360 µM |  |
| O=C(CCN1CCOCC1)NNc1nncc2ccccc12 | 580 µM |  |
| CCOC(=O)N1CCN(CC(=O)NNc2nncc3ccccc23)CC1 | > 1000 µM |  |
| COc1ccccc1N1CCN(CCC(=O)NNc2nncc3ccccc23)CC1 | 100 µM | 5 |
| O=C(CCn1ccnc1)NNc1nncc2ccccc12 | 810 µM |  |
| O=C(Cn1ccnc1)NNc1nncc2ccccc12 | 610 µM |  |
| COc1cc2nc(N3CCN(C(=O)c4ccco4)CC3)nc(N)c2cc1OC [PRAZOSIN HYDROCHLORIDE] | 480 µM |  |
